Where “and” joins values, the source holds several entries; their conditions need not be identical. Equal values may be shown once.
Biological target: DNA topoisomerase II (Homo sapiens) (UniProt P11388+Q02880)
Assay: Compound tested for ability to form a cellular covalent topoisomerase II-DNA complex.
Format: functional
Summary of the method: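 Read-out is intracellular covalent topoisomerase II–DNA complex formation, scored as the percentage of cellular protein–DNA complex formed (PCPDCF). For CoMFA modelling the values were transformed to ln(PCPDCF + 1).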

Row | Protein-DNA complex formation | Compound
1 | 191% | COc1cc([C@@H]2c3cc4c(cc3[C@@H](NCc3cccc(N)c3)[C@H]3COC(=O)[C@H]23)OCO4)cc(OC)c1O
2 | 284% | COc1cc([C@@H]2c3cc4c(cc3[C@@H](NCc3ccc(C#N)cc3)[C@H]3COC(=O)[C@H]23)OCO4)cc(OC)c1O
3 | 4% | CCOC(=O)c1ccccc1N[C@@H]1c2cc3c(cc2[C@@H](c2cc(OC)c(O)c(OC)c2)[C@H]2C(=O)OC[C@@H]21)OCO3
4 | 249% | COC(=O)c1cccc(N[C@@H]2c3cc4c(cc3[C@@H](c3cc(OC)c(O)c(OC)c3)[C@H]3C(=O)OC[C@@H]32)OCO4)c1
5 | 183% and 190% | COc1cc([C@@H]2c3cc4c(cc3[C@@H](NCCN3CCCCC3)[C@H]3COC(=O)[C@H]23)OCO4)cc(OC)c1O
6 | 179% | COc1cc([C@@H]2c3cc4c(cc3[C@@H](Nc3ccc(Br)cc3)[C@H]3COC(=O)[C@H]23)OCO4)cc(OC)c1O
7 | 47% | COc1cc([C@@H]2c3cc4c(cc3[C@@H](Nc3cc(OC)c(OC)c(OC)c3)[C@H]3COC(=O)[C@H]23)OCO4)cc(OC)c1O
8 | 83% | COC(=O)c1cc(N[C@@H]2c3cc4c(cc3[C@@H](c3cc(OC)c(O)c(OC)c3)[C@H]3C(=O)OC[C@@H]32)OCO4)ccc1O
9 | 180% | COc1ccc(N[C@@H]2c3cc4c(cc3[C@@H](c3cc(OC)c(O)c(OC)c3)[C@H]3C(=O)OC[C@@H]32)OCO4)cc1OC
10 | 290% | COc1cc([C@@H]2c3cc4c(cc3[C@@H](Nc3cccc(O)c3)[C@H]3COC(=O)[C@H]23)OCO4)cc(OC)c1O
11 | 120% | COc1cc([C@@H]2c3cc4c(cc3[C@@H](NC(=O)c3ccc(N)cc3)[C@H]3COC(=O)[C@H]23)OCO4)cc(OC)c1O
12 | 140% | COc1cc([C@@H]2c3cc4c(cc3[C@@H](Nc3ccc(N5CCOCC5)cc3)[C@H]3COC(=O)[C@H]23)OCO4)cc(OC)c1O
13 | 123% | COc1cc([C@@H]2c3cc4c(cc3[C@@H](Nc3cnc5ccccc5c3)[C@H]3COC(=O)[C@H]23)OCO4)cc(OC)c1O
14 | 150% | COc1cc([C@@H]2c3cc4c(cc3[C@@H](Nc3cccc(C(C)=O)c3)[C@H]3COC(=O)[C@H]23)OCO4)cc(OC)c1O
15 | 111% | COCCN[C@@H]1c2cc3c(cc2[C@@H](c2cc(OC)c(O)c(OC)c2)[C@H]2C(=O)OC[C@@H]21)OCO3
16 | 89.2% | COc1cc([C@@H]2c3cc4c(cc3[C@@H](NCCCO)[C@H]3COC(=O)[C@H]23)OCO4)cc(OC)c1O
17 | 129% | COC(=O)c1ccc(N[C@@H]2c3cc4c(cc3[C@@H](c3cc(OC)c(O)c(OC)c3)[C@H]3C(=O)OC[C@@H]32)OCO4)cc1O
18 | 130% | COc1cc([C@@H]2c3cc4c(cc3[C@@H](NCc3cccc([N+](=O)[O-])c3)[C@H]3COC(=O)[C@H]23)OCO4)cc(OC)c1O
19 | 94% | COc1cc([C@@H]2c3cc4c(cc3[C@@H](OC(=O)c3ccc(N)cc3)[C@H]3COC(=O)[C@H]23)OCO4)cc(OC)c1O
20 | 36.4% | COc1cc([C@@H]2c3cc4c(cc3[C@@H](N)[C@H]3COC(=O)[C@H]23)OCO4)cc(OC)c1O

Row | Protein-DNA complex formation | Compound
21 | 144% | COc1cc([C@@H]2c3cc4c(cc3[C@@H](NCc3ccccc3[N+](=O)[O-])[C@H]3COC(=O)[C@H]23)OCO4)cc(OC)c1O
22 | 211% | COc1cc([C@@H]2c3cc4c(cc3[C@@H](Nc3ccc(O)cc3)[C@H]3COC(=O)[C@H]23)OCO4)cc(OC)c1O
23 | 84.1% | C=CCN[C@@H]1c2cc3c(cc2[C@@H](c2cc(OC)c(O)c(OC)c2)[C@H]2C(=O)OC[C@@H]21)OCO3
24 | 148% | COc1cc([C@@H]2c3cc4c(cc3[C@@H](Nc3cccnc3)[C@H]3COC(=O)[C@H]23)OCO4)cc(OC)c1O
25 | 149% | COc1cc([C@@H]2c3cc4c(cc3[C@@H](NC(=O)c3cccc(N)c3)[C@H]3COC(=O)[C@H]23)OCO4)cc(OC)c1O
26 | 100% | COc1cc([C@@H]2c3cc4c(cc3[C@@H](O[C@@H]3O[C@@H]5CO[C@@H](C)O[C@H]5[C@H](O)[C@H]3O)[C@H]3COC(=O)[C@H]23)OCO4)cc(OC)c1O
27 | 10% | COc1cc([C@@H]2c3cc4c(cc3[C@@H](Sc3ccc(O)cc3)[C@H]3COC(=O)[C@H]23)OCO4)cc(OC)c1O
28 | 235% | COc1cc([C@@H]2c3cc4c(cc3[C@@H](Nc3cccc(CO)c3)[C@H]3COC(=O)[C@H]23)OCO4)cc(OC)c1O
29 | 97% | COc1cc([C@@H]2c3cc4c(cc3[C@@H](Nc3ccc(Oc5ccccc5)cc3)[C@H]3COC(=O)[C@H]23)OCO4)cc(OC)c1O
30 | 116% | COc1cc([C@@H]2c3cc4c(cc3[C@@H](NC(=O)c3cccc(F)c3)[C@H]3COC(=O)[C@H]23)OCO4)cc(OC)c1O
31 | 211% | COc1cc([C@@H]2c3cc4c(cc3[C@@H](Nc3ccc(C#N)cc3)[C@H]3COC(=O)[C@H]23)OCO4)cc(OC)c1O
32 | 99% | COc1cc([C@@H]2c3cc4c(cc3[C@@H](NCc3ccc(C(F)(F)F)cc3)[C@H]3COC(=O)[C@H]23)OCO4)cc(OC)c1O
33 | 6.9% and 1.9% | COc1cc([C@@H]2c3cc4c(cc3[C@@H](Nc3ccc(C(=O)O)cc3)[C@H]3COC(=O)[C@H]23)OCO4)cc(OC)c1O
34 | 183% and 203% | COc1cc([C@@H]2c3cc4c(cc3[C@@H](NCCN(C)C)[C@H]3COC(=O)[C@H]23)OCO4)cc(OC)c1O
35 | 164% | COc1cc([C@@H]2c3cc4c(cc3[C@@H](Nc3ccc5c(c3)OCO5)[C@H]3COC(=O)[C@H]23)OCO4)cc(OC)c1O
36 | 21% | COc1cc([C@@H]2c3cc4c(cc3[C@@H](Nc3cc(C(F)(F)F)cc(C(F)(F)F)c3)[C@H]3COC(=O)[C@H]23)OCO4)cc(OC)c1O
37 | 8% | COc1cc([C@@H]2c3cc4c(cc3[C@H](N)[C@H]3COC(=O)[C@H]23)OCO4)cc(OC)c1O
38 | 279% | COc1cc([C@@H]2c3cc4c(cc3[C@@H](Nc3ccc5c(c3)OCCO5)[C@H]3COC(=O)[C@H]23)OCO4)cc(OC)c1O
39 | 207% | CCOC(=O)c1ccc(N[C@@H]2c3cc4c(cc3[C@@H](c3cc(OC)c(O)c(OC)c3)[C@H]3C(=O)OC[C@@H]32)OCO4)cc1
40 | 167% | COc1cc([C@@H]2c3cc4c(cc3[C@@H](NC[C@H](C)O)[C@H]3COC(=O)[C@H]23)OCO4)cc(OC)c1O

Row | Compound | Protein-DNA complex formation
41 | COc1cc([C@@H]2c3cc4c(cc3[C@@H](Nc3ccc(N)cc3)[C@H]3COC(=O)[C@H]23)OCO4)cc(OC)c1O | 330%
42 | COc1cc([C@@H]2c3cc4c(cc3[C@@H](NC(=O)c3cccc(C#N)c3)[C@H]3COC(=O)[C@H]23)OCO4)cc(OC)c1O | 149%
43 | COc1cc([C@@H]2c3cc4c(cc3[C@@H](Nc3ccccc3F)[C@H]3COC(=O)[C@H]23)OCO4)cc(OC)c1O | 121%
44 | COc1cc([C@@H]2c3cc4c(cc3[C@@H](NC(=O)c3ccc(F)cc3)[C@H]3COC(=O)[C@H]23)OCO4)cc(OC)c1O | 117%
45 | COc1cc([C@@H]2c3cc4c(cc3[C@@H](Nc3ccccc3)[C@H]3COC(=O)[C@H]23)OCO4)cc(OC)c1O | 243%
46 | COc1cc([C@@H]2c3cc4c(cc3[C@@H](Nc3cccc(Cl)c3)[C@H]3COC(=O)[C@H]23)OCO4)cc(OC)c1O | 51%
47 | COc1cc([C@@H]2c3cc4c(cc3[C@@H](NC(=O)c3ccc(C#N)cc3)[C@H]3COC(=O)[C@H]23)OCO4)cc(OC)c1O | 159%
48 | COc1cc([C@@H]2c3cc4c(cc3[C@@H](Nc3ccc(Cl)cc3)[C@H]3COC(=O)[C@H]23)OCO4)cc(OC)c1O | 99%
49 | COc1cc([C@@H]2c3cc4c(cc3[C@@H](NCc3cccc(C#N)c3)[C@H]3COC(=O)[C@H]23)OCO4)cc(OC)c1O | 225%
50 | COc1cc([C@@H]2c3cc4c(cc3[C@@H](NCc3ccc(F)cc3)[C@H]3COC(=O)[C@H]23)OCO4)cc(OC)c1O | 169%
51 | COc1cc([C@@H]2c3cc4c(cc3[C@@H](Nc3ccccc3Cl)[C@H]3COC(=O)[C@H]23)OCO4)cc(OC)c1O | 32%
52 | COc1cccc(N[C@@H]2c3cc4c(cc3[C@@H](c3cc(OC)c(O)c(OC)c3)[C@H]3C(=O)OC[C@@H]32)OCO4)c1 | 104%
53 | COc1cc([C@@H]2c3cc4c(cc3[C@@H](NC(=O)c3ccc(C(C)=O)cc3)[C@H]3COC(=O)[C@H]23)OCO4)cc(OC)c1O | 124%
54 | COc1cc([C@@H]2c3cc4c(cc3[C@@H](NCc3ccccc3N)[C@H]3COC(=O)[C@H]23)OCO4)cc(OC)c1O | 184%
55 | COc1cc([C@@H]2c3cc4c(cc3[C@H](O)[C@H]3COC(=O)[C@H]23)OCO4)cc(OC)c1O | 3.3%
56 | COc1cc([C@@H]2c3cc4c(cc3[C@@H](Nc3cc(F)cc(F)c3)[C@H]3COC(=O)[C@H]23)OCO4)cc(OC)c1O | 115%
57 | COc1cc([C@@H]2c3cc4c(cc3[C@@H](O)[C@H]3COC(=O)[C@H]23)OCO4)cc(OC)c1O | 42.2%
58 | COc1cc([C@@H]2c3cc4c(cc3[C@@H](NCc3ccc([N+](=O)[O-])cc3)[C@H]3COC(=O)[C@H]23)OCO4)cc(OC)c1O | 216%
59 | COc1cc([C@@H]2c3cc4c(cc3[C@@H](NC(=O)c3ccccc3O)[C@H]3COC(=O)[C@H]23)OCO4)cc(OC)c1O | 160%
60 | COc1cc([C@@H]2c3cc4c(cc3[C@@H](NC(=O)c3cccc([N+](=O)[O-])c3)[C@H]3COC(=O)[C@H]23)OCO4)cc(OC)c1O | 86%
61 | COc1cc([C@@H]2c3cc4c(cc3[C@@H](NCc3ccccc3F)[C@H]3COC(=O)[C@H]23)OCO4)cc(OC)c1O | 126%
62 | COc1cc([C@@H]2c3cc4c(cc3[C@@H](Nc3ccccn3)[C@H]3COC(=O)[C@H]23)OCO4)cc(OC)c1O | 97%
63 | COc1cc([C@@H]2c3cc4c(cc3[C@@H](NCCO)[C@H]3COC(=O)[C@H]23)OCO4)cc(OC)c1O | 121%
64 | COc1cc([C@@H]2c3cc4c(cc3[C@@H](Nc3ccc([N+](=O)[O-])cc3)[C@H]3COC(=O)[C@H]23)OCO4)cc(OC)c1O | 323%
